Results taken from article PMC12164861 (Drug Design, Development and Therapy, 2025).

How the values were obtained:
albumin = conditions: cited from earlier work
[1] = cited from earlier work
[2] = Teicoplanin steady-state plasma trough concentration; type: in vivo, human; conditions: for teicoplanin Cmin: median (interquartile range)
Procedure, shortened: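 Retrospective cohort of adult ICU patients (Jan 2018–Dec 2023) under therapeutic drug monitoring of the test compound. Venous blood was drawn just before the next dose after at least 6 doses (steady state). Total plasma concentration was measured by HPLC, linear range 3.125–100.0 µg/mL. Target was Cmin ≥ 15.0 μg/mL. Non-normal data are given as median (interquartile range), counts as rate (%).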

percentage of teicoplanin Cmin >30.0 μg/mL ([2]; all values (64/404)) [%]	teicoplanin Cmin ([2]; patients who did not use caspofungin)	teicoplanin Cmin ([2]; patients who did not use voriconazole)	teicoplanin Cmin ([2]; patients who used caspofungin)	teicoplanin Cmin ([2]; patients who used voriconazole)	percentage of teicoplanin Cmin >30.0 μg/mL ([2]; patients with fungal co-infection) [%]	percentage of teicoplanin Cmin >30.0 μg/mL ([2]; patients without fungal infection) [%]	percentage of teicoplanin Cmin reaching the target (≥15.0 μg/mL) ([2]; year 2018 (12/50)) [%]	percentage of teicoplanin Cmin reaching the target (≥15.0 μg/mL) ([2]; year 2019 (11/18)) [%]	percentage of teicoplanin Cmin reaching the target (≥15.0 μg/mL) ([2]; year 2020 (26/40)) [%]	percentage of teicoplanin Cmin reaching the target (≥15.0 μg/mL) ([2]; year 2021 (34/49)) [%]	percentage of teicoplanin Cmin reaching the target (≥15.0 μg/mL) ([2]; year 2022 (66/88)) [%]	percentage of teicoplanin Cmin reaching the target (≥15.0 μg/mL) ([2]; year 2023 (123/159)) [%]	Compound	albumin binding (albumin)	probability of target attainment (PTA) ([1]; model-based simulations, higher-dose regimens (12 mg/kg), MIC up to 0.5 mg/L, elderly critically ill patients with pneumonia)	probability of target attainment (PTA) of target Cmin ([1]; simulations, standard dosage regimen, critically ill patients with severe renal dysfunction (eGFR ≤30 mL/min/1.73 m²)) [%]
–	–	–	–	–	–	–	–	–	–	–	–	–	CC[C@H](C)C[C@H](C)CCCCCCCCC(=O)N[C@H]1C[C@@H](O)[C@@H](NCCN)NC(=O)[C@@H]2[C@@H](O)CCN2C(=O)[C@H]([C@H](O)CCN)NC(=O)[C@H]([C@H](O)[C@@H](O)c2ccc(O)cc2)NC(=O)[C@@H]2C[C@@H](O)CN2C(=O)[C@H]([C@@H](C)O)NC1=O [Caspofungin]	≈ 97%	–	–
–	–	–	–	–	–	–	–	–	–	–	–	–	C[C@@H](c1ncncc1F)[C@](O)(Cn1cncn1)c1ccc(F)cc1F [voriconazole]	58%	–	–
15.8	19.67 (12.38, 25.45) μg/mL	19.74 (13.22, 26.18) μg/mL	20.12 (14.67, 26.68) μg/mL	18.48 (10.84, 24.24) μg/mL	20.3	12.0	24.0	61.1	65.0	69.4	75.0	77.4	Teicoplanin	–	at least 85%	52.8
